Results from ChEMBL document CHEMBL1124408, “3-aminopyridazine derivatives with atypical antidepressant, serotonergic, and dopaminergic activities” (J Med Chem, 1989).

Columns and labels:
[1] = system: Mus musculus; assay: Antidepressant activity against reserpine induced ptosis in mice after intraperitoneal administration.; format: functional; details: ip
Summary of the method: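 Female CD1 mice (18-22 g) received the drug in distilled water/gum tragacanth ip at multiple doses (7-20 mice/dose), given together with reserpine (2 mg/kg iv). One hour later, palpebral ptosis (half or more of the lid closed) was scored all-or-none. Screening dose was at most 50% of the seizure threshold dose.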

[2] = system: Mus musculus; assay: Serotonergic activity was determined by measuring the potentiation of 5-hydroxytryptophan in mice upon ip administration; format: functional
Summary of the method: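 Drug was injected ip in distilled water/gum tragacanth to female CD1 mice (18-22 g) at multiple doses (7-20 mice/dose), 30 min before a threshold dose of L-5-HTP (200 mg/kg ip). Mice were held singly in small cages, and tremor was scored all-or-none over the 20 min after L-5-HTP.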

[3] = system: Mus musculus; assay: Ability to modify turning behavior of mice after intraperitoneal administration; format: functional; details: ip, read-out: MED
Summary of the method: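 Female CD1 mice (25-30 g) were lesioned by stereotaxic injection of 6-OHDA (10 μg in 1 μL saline with 1 mg/mL ascorbic acid) into the right striatum under pentobarbitone (60 mg/kg ip). Seven days later, drug in distilled water/gum tragacanth was given ip at multiple doses (7-20 mice/dose). Ipsilateral turns were counted for 2 min starting 30 min post-dose.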

[4] = Acute toxicity in mice after intraperitoneal administration.; details: mouse, in vivo, ip, LD50

SMILES: CCc1cc(-c2ccccc2)nnc1NCCN1CCOCC1
- ED50 [1]: > 10 mg/kg
- ED50 [2]: > 10 mg/kg
- minimal effective dose [3]: 2 mg/kg
- LD50 [4]: 31 mg/kg

SMILES: Cc1cc(C)c(NCCN2CCOCC2)nn1
- ED50 [1]: > 50 mg/kg
- ED50 [2]: > 50 mg/kg
- minimal effective dose [3]: > 10 mg/kg
- LD50 [4]: > 100 mg/kg

SMILES: Cc1cc(-c2ccccc2)nnc1NCCCCN
- ED50 [1]: > 50 mg/kg
- ED50 [2]: > 30 mg/kg
- minimal effective dose [3]: 0.1 mg/kg
- LD50 [4]: 300 mg/kg

SMILES: NC(=O)c1cc(-c2ccccc2)nnc1NCCN1CCOCC1
- ED50 [1]: > 40 mg/kg
- ED50 [2]: > 60 mg/kg
- minimal effective dose [3]: 2 mg/kg

SMILES: COc1ccccc1-c1cc(C)c(NCCN2CCOCC2)nn1
- ED50 [1]: > 10 mg/kg
- ED50 [2]: > 10 mg/kg
- minimal effective dose [3]: 0.5 mg/kg
- LD50 [4]: 40 mg/kg

SMILES: Cc1cc(-c2ccc3ccccc3c2)nnc1NCCN1CCOCC1
- ED50 [1]: > 10 mg/kg
- minimal effective dose [3]: > 2 mg/kg
- LD50 [4]: 23 mg/kg

SMILES: CCCN(CCC)CCNc1nnc(-c2ccccc2)cc1C
- ED50 [1]: > 30 mg/kg
- ED50 [2]: > 30 mg/kg
- minimal effective dose [3]: 2 mg/kg
- LD50 [4]: 76 mg/kg

SMILES: Cc1cc(Cc2ccccc2)nnc1NCCN1CCOCC1
- ED50 [1]: > 10 mg/kg
- ED50 [2]: > 10 mg/kg
- minimal effective dose [3]: 2 mg/kg
- LD50 [4]: 30 mg/kg

SMILES: Cc1cc(-c2ccc([N+](=O)[O-])cc2)nnc1NCCN1CCOCC1
- LD50 [4]: 35 mg/kg

SMILES: Cc1cc(-c2ccccc2)nnc1NCCN1CCCC1
- ED50 [1]: > 30 mg/kg
- LD50 [4]: 70 mg/kg

SMILES: Clc1ccccc1Cc1cc(-c2ccccc2)nnc1NCCN1CCOCC1
- ED50 [1]: > 50 mg/kg
- ED50 [2]: > 50 mg/kg
- minimal effective dose [3]: 10 mg/kg
- LD50 [4]: 95 mg/kg

SMILES: Cc1cc(-c2ccccc2F)nnc1NCCN1CCOCC1
- ED50 [1]: > 10 mg/kg
- ED50 [2]: > 10 mg/kg
- minimal effective dose [3]: 0.5 mg/kg
- LD50 [4]: 26 mg/kg

SMILES: Cc1cc(-c2cccc3ccccc23)nnc1NCCN1CCOCC1
- ED50 [1]: > 2.5 mg/kg
- ED50 [2]: > 2.5 mg/kg
- minimal effective dose [3]: 0.01 mg/kg
- LD50 [4]: 7 mg/kg

SMILES: Cc1cc(-c2cccc(Cl)c2)nnc1NCCN1CCOCC1
- ED50 [1]: > 10 mg/kg
- ED50 [2]: > 10 mg/kg
- minimal effective dose [3]: > 2 mg/kg
- LD50 [4]: 21 mg/kg

SMILES: COc1ccc(-c2cc(C)c(NCCN3CCOCC3)nn2)cc1
- ED50 [1]: > 5 mg/kg
- ED50 [2]: > 5 mg/kg
- minimal effective dose [3]: > 2 mg/kg
- LD50 [4]: 19 mg/kg

SMILES: Br.Br.Cc1cc(-c2cccc(O)c2)nnc1NCCN1CCOCC1
- ED50 [1]: > 50 mg/kg
- ED50 [2]: > 30 mg/kg
- minimal effective dose [3]: 10 mg/kg
- LD50 [4]: > 200 mg/kg

SMILES: Cc1cc(-c2ccccc2)nnc1NCCCN
- ED50 [1]: 50 mg/kg
- ED50 [2]: > 30 mg/kg
- minimal effective dose [3]: 0.1 mg/kg
- LD50 [4]: 300 mg/kg

SMILES: CCOC(=O)c1cc(-c2ccccc2)nnc1NCCN1CCOCC1
- ED50 [1]: > 50 mg/kg
- minimal effective dose [3]: 0.5 mg/kg
- LD50 [4]: 180 mg/kg

SMILES: Cc1ccccc1-c1cc(C)c(NCCN2CCOCC2)nn1
- ED50 [1]: > 1 mg/kg
- ED50 [2]: > 1 mg/kg
- minimal effective dose [3]: > 1 mg/kg
- LD50 [4]: 5 mg/kg

SMILES: Cc1cc(-c2ccc(N)cc2)nnc1NCCN1CCOCC1
- ED50 [1]: > 5 mg/kg
- minimal effective dose [3]: > 2 mg/kg
- LD50 [4]: 15 mg/kg

SMILES: c1ccc(-c2cc(-c3ccccc3)c(NCCN3CCOCC3)nn2)cc1
- ED50 [1]: > 50 mg/kg
- ED50 [2]: > 25 mg/kg
- minimal effective dose [3]: > 2 mg/kg
- LD50 [4]: 150 mg/kg

SMILES: CCN(CC)CCNc1nnc(-c2ccccc2)cc1C
- ED50 [1]: > 30 mg/kg
- ED50 [2]: > 30 mg/kg
- minimal effective dose [3]: > 10 mg/kg
- LD50 [4]: 80 mg/kg

SMILES: c1ccc(-c2cc(Cc3ccc4ccccc4c3)c(NCCN3CCOCC3)nn2)cc1
- ED50 [1]: > 50 mg/kg
- ED50 [2]: > 100 mg/kg
- minimal effective dose [3]: 2 mg/kg
- LD50 [4]: 275 mg/kg

SMILES: Clc1ccc(Cc2cc(-c3ccccc3)nnc2NCCN2CCOCC2)cc1
- ED50 [1]: > 30 mg/kg
- ED50 [2]: > 30 mg/kg
- minimal effective dose [3]: 10 mg/kg
- LD50 [4]: 180 mg/kg

SMILES: Cc1cc(-c2ccccc2Cl)nnc1NCCN1CCOCC1
- ED50 [1]: > 5 mg/kg
- minimal effective dose [3]: 1 mg/kg
- LD50 [4]: 7 mg/kg

SMILES: Cc1ccc(-c2cc(C)c(NCCN3CCOCC3)nn2)cc1
- ED50 [1]: > 15 mg/kg
- ED50 [2]: > 15 mg/kg
- minimal effective dose [3]: 0.5 mg/kg
- LD50 [4]: 51 mg/kg

SMILES: c1ccc(Cc2cc(-c3ccccc3)nnc2NCCN2CCOCC2)cc1
- ED50 [1]: > 50 mg/kg
- ED50 [2]: > 50 mg/kg
- minimal effective dose [3]: 2 mg/kg
- LD50 [4]: 131 mg/kg
